Experimental data reported in ChEMBL document CHEMBL3739299, “8-Hydroxyquinoline-based inhibitors of the Rce1 protease disrupt Ras membrane localization in human cells” (Bioorg Med Chem, 2016).
Active and inactive are the calls of the source. The rule behind the calls is not given here.

How the values were obtained:
[1] = Cytotoxicity against human HCT116 cells assessed as cell death at 25 uM after 20 hrs by celltiter blue assay (reference value: 0.4%); format: cell-based; details: hct-116, 20 h
Method in brief: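 HCT-116 cells grown in DMEM with 10% FBS and 1% NEAA at 37 °C, 5% CO2, seeded 7 × 10^3 per well, exposed 20 h to 25 μM compound (0.4% DMSO vehicle; untreated control). CellTiter-Blue added for 4 h, fluorescence read at 560/590 nm. Values relative to untreated cells, mean of three independent experiments with SEM.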

[2] = biological target: T1, CAAX prenyl protease 2 (Homo sapiens) (UniProt Q9Y256); assay: Inhibition of human Rce1-mediated CaaX protease activity using […] and […] as substrate assessed as residual activity at 10 uM measured every 30 to 60 seconds for 60 mins
T1 sequence (whole entry): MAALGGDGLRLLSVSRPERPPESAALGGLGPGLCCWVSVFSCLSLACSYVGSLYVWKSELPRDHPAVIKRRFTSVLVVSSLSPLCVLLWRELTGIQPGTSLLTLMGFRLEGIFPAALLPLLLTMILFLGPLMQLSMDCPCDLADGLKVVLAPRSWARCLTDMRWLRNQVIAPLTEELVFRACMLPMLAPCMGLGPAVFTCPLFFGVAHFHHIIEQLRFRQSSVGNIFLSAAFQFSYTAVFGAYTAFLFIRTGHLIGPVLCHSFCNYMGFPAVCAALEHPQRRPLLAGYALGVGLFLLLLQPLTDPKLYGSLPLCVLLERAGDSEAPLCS
Method in brief: (§1)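 Membranes from yeast SM3614 (ste24 rce1 null) overexpressing human Rce1, 0.25 mg/mL final in 200 mM Tris pH 7.5, 200 mM NaCl, 1 mg/mL BSA. […] Reaction started with 20 μM ABZ-KSKTKC(farnesyl)QLIM. Fluorescence (ex 320/em 420) read every 30–60 s for 60 min at 30 °C. Initial velocities trypsin-normalised; activity given as % of DMSO control.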

[3] = biological target: T1, CAAX prenyl protease 2 (Homo sapiens); assay: Effect on EGFP-H-Ras plasma membrane association in human HCT116 cells at 25 uM after 20 hrs by fluorescence assay; details: HCT-116
[4] = biological target: T1, CAAX prenyl protease 2 (Homo sapiens); assay: Effect on EGFP-N-Ras plasma membrane association in human HCT116 cells at 25 uM after 20 hrs by fluorescence assay; details: HCT-116
[5] = biological target: T2, CAAX prenyl protease 1 homolog (Homo sapiens) (UniProt O75844); assay: Inhibition of human FACE1-mediated CaaX protease activity at 10 uM measured every 30 to 60 seconds for 60 mins
T2 sequence (whole entry): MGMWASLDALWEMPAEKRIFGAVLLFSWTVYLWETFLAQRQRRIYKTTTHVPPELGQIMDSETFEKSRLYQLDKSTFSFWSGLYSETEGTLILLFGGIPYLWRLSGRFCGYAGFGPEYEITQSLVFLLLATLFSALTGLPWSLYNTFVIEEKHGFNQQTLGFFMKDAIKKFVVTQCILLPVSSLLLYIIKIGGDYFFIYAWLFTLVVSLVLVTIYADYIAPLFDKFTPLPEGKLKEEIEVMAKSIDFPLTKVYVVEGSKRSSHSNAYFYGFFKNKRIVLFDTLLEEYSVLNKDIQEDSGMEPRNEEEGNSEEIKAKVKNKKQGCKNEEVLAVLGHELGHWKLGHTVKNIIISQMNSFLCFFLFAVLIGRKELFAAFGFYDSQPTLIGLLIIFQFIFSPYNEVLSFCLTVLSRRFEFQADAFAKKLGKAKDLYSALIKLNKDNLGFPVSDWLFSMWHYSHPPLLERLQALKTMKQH
Method in brief: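 Human Ste24 overexpressed in yeast strain SM3614 (ste24 rce1 null); membranes 0.25 mg/mL final in 200 mM Tris pH 7.5, 200 mM NaCl, 1 mg/mL BSA. Pretreated 15 min at 30 °C with 10 μM compound in duplicate, then 20 μM ABZ-KSKTKC(farnesyl)VIQL substrate added. Fluorescence (ex 320/em 420) read every 30–60 s for 60 min at 30 °C. Initial velocities normalised via trypsin-digest maximum fluorescence and expressed as % of DMSO control. SD shown.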

[6] = tested on: Protein farnesyltransferase (Rattus norvegicus); assay: Inhibition of protein farnesyltransferase (rat) at 50 uM measured every 40 seconds for 60 mins
CAAX prenyl protease 2 = biological target: T3, CAAX prenyl protease 2 (Homo sapiens, UniProt Q9Y256); assay: Inhibition of human Rce1-mediated CaaX protease activity using ABZ-KSKTKC(farnesyl)QIIM and ABZ-KSKTKC(farnesyl)VIQI as substrate assessed as residual activity measured every 30 to 60 seconds for 60 mins; method in brief: as §1
T3 sequence (Q9Y256 whole entry): T1 sequence (whole entry)

[7] = biological target: T1, CAAX prenyl protease 2 (Homo sapiens); assay: Inhibition of Rce1 in human HCT116 cells assessed as mislocalization of EGFP-K-Ras in plasma membrane at 25 uM after 20 hrs by fluorescence assay; details: HCT-116

Activity [2]	PM association [3]	PM association [4]	inhibition [5]	inhibition [6]	IC50 (CAAX prenyl protease 2)	K-Ras plasma membrane association [7]	Compound	Cell death [1]
39%	14%	10%	inactive	inactive	8.9 µM	–	Oc1c(C(Nc2ccccc2)c2ccccc2)ccc2cccnc12 (stereo not drawn)	< 10%
23%	–	–	inactive	inactive	6.7 µM	16%	O=C(O)c1ccc(NC(c2ccc(Br)cc2)c2ccc3cccnc3c2O)cc1 (stereo not drawn)	25%
